Columns and labels:
[1] = Inhibition of IL-1 induced p38 MAPK phosphorylation level in wild type mouse MEF cells at 500 nM incubated for 1 hr followed by IL-1 stimulation by Western blot analysis relative to control; type: functional
[2] = molecular target: Cyclin-dependent kinase 9 (Homo sapiens) (UniProt P50750); assay: Inhibition of CDK9 Lys2 labeling site in human A-375 cells at 5 uM by KiNativ Profiling analysis relative to control; type: cell-based
Outline: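 Live A375 melanoma cells were treated with compound at 5 or 0.5 μM. The cells were then lysed, and the lysates were labeled with a lysine-reactive ATP or ADP-biotin acyl probe (KiNativ). Inhibition is the compound's protection of each kinase labeling-site peptide from probe labeling, relative to untreated control.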

[3] = molecular target: Tyrosine-protein kinase JAK1 (Homo sapiens) (UniProt P23458); assay: Inhibition of JAK1 in human A-375 cells at 0.5 uM by KiNativ Profiling analysis relative to control; type: cell-based
Sequence of Tyrosine-protein kinase JAK1 (Homo sapiens) (P23458 whole entry): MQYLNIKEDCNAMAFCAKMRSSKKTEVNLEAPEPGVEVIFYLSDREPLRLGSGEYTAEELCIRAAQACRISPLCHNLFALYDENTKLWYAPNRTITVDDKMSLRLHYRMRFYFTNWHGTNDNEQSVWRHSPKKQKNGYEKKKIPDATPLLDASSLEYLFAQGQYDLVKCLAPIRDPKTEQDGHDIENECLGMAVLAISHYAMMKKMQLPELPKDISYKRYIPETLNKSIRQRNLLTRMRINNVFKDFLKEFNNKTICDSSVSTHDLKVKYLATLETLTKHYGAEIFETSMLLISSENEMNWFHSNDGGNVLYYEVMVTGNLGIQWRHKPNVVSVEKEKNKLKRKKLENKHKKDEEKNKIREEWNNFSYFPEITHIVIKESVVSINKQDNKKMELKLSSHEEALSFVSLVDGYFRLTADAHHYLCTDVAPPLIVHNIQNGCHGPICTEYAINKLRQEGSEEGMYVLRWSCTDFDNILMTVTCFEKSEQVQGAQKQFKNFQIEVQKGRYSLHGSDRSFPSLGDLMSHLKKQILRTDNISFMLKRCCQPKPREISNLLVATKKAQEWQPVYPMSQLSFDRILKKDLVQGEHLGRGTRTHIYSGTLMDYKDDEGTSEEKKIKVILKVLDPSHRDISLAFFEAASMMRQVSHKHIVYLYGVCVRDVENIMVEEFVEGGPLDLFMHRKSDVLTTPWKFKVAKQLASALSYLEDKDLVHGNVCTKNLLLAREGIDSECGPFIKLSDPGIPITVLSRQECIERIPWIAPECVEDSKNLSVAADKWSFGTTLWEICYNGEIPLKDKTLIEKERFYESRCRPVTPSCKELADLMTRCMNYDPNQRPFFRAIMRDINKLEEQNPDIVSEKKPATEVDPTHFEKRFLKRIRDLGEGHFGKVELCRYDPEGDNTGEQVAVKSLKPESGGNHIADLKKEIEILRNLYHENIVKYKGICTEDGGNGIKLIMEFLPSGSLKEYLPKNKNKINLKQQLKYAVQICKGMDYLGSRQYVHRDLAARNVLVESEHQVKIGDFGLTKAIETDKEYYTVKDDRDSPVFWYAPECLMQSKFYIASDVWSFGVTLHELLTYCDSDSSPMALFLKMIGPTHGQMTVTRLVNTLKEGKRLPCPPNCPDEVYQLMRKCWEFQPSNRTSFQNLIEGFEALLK

[4] = molecular target: T1, Inhibitor of nuclear factor kappa-B kinase subunit epsilon (Homo sapiens) (UniProt Q14164); assay: Inhibition of IKKe Lys2 labeling site in human A-375 cells at 0.05 uM by KiNativ Profiling analysis relative to control; type: cell-based
T1 sequence (whole entry): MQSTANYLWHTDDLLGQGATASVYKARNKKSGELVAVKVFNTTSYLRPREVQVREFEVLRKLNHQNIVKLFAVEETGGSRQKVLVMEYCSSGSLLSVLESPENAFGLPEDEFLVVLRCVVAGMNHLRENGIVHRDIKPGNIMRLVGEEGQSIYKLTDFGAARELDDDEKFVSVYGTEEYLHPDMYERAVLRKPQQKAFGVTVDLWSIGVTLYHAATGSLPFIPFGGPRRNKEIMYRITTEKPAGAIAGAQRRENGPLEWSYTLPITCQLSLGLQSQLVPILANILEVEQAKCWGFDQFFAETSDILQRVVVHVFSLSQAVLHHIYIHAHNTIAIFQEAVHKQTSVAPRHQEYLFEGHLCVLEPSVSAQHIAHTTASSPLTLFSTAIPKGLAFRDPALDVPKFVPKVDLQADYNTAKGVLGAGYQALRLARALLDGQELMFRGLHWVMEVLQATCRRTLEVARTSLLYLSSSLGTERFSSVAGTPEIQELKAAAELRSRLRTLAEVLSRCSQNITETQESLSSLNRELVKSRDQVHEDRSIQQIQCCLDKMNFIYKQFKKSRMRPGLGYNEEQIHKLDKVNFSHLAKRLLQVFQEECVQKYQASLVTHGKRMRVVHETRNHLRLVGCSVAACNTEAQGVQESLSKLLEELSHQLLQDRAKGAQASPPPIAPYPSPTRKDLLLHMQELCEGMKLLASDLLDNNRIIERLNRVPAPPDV

[5] = molecular target: Epidermal growth factor receptor (Homo sapiens) (UniProt P00533); assay: Inhibition of EGFR ACT labeling site harbouring LLGAEEKEYHAEGGKVPIK in human A-375 cells at 5 uM by KiNativ Profiling analysis relative to control; type: cell-based
Sequence of Epidermal growth factor receptor (Homo sapiens) (P00533 whole entry): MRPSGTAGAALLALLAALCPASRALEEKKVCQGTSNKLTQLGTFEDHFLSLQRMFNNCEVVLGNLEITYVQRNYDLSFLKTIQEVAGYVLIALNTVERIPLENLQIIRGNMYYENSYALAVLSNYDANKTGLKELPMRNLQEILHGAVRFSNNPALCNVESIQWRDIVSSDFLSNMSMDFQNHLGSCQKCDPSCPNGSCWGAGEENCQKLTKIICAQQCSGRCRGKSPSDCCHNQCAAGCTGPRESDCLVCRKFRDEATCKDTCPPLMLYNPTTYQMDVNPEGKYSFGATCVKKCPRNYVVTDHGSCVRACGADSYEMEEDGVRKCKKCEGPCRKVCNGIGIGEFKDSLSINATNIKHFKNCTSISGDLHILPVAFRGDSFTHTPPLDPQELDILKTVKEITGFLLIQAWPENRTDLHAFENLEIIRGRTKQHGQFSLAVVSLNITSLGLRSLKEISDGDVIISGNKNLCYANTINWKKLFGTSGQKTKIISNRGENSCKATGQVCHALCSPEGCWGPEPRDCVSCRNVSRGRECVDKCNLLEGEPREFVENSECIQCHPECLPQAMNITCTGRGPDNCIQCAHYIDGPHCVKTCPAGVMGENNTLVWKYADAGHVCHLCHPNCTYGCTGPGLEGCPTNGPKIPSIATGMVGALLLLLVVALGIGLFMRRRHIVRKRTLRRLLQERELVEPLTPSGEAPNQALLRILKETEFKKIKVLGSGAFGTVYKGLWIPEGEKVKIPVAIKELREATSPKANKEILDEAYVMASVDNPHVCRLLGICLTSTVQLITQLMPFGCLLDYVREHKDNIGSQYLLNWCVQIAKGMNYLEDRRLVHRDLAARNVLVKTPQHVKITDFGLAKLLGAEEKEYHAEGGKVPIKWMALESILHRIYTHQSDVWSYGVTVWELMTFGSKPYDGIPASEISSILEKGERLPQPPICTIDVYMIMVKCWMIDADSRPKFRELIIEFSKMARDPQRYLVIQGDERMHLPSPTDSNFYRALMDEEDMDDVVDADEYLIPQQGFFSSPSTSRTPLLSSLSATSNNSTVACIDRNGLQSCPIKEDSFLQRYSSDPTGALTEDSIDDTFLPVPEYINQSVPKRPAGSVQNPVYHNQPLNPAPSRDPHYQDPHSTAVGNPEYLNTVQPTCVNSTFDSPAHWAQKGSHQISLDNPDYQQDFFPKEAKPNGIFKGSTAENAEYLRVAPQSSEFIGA
Outline: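 Live A375 melanoma cells were treated with compound at 0.5 or 5 μM, then lysed. Lysates were labeled with a lysine-reactive ATP or ADP-biotin probe. The read-out was protection of each kinase probe-labeling site from labeling, relative to control.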

[6] = molecular target: T2, Phosphatidylinositol 5-phosphate 4-kinase type-2 alpha (Homo sapiens) (UniProt P48426); assay: Inhibition of PIP4K2A ATP labeling site in human A-375 cells at 0.5 uM by KiNativ Profiling analysis relative to control; type: cell-based
T2 sequence (whole entry): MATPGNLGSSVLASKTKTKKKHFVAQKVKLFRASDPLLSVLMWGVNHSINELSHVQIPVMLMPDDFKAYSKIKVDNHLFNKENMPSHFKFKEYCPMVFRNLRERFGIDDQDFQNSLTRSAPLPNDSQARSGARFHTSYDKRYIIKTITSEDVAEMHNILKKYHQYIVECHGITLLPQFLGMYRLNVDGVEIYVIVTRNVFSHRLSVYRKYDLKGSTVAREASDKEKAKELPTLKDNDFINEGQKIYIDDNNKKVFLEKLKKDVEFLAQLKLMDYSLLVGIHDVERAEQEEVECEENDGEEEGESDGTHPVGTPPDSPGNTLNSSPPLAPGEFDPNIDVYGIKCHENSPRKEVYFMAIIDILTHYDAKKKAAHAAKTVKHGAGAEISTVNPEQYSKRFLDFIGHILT

[7] = molecular target: T3, Mitogen-activated protein kinase kinase kinase 3 (Homo sapiens) (UniProt Q99759); assay: Inhibition of MAP3K3 Lys2 labeling site in human A-375 cells at 5 uM by KiNativ Profiling analysis relative to control; type: cell-based
T3 sequence (whole entry): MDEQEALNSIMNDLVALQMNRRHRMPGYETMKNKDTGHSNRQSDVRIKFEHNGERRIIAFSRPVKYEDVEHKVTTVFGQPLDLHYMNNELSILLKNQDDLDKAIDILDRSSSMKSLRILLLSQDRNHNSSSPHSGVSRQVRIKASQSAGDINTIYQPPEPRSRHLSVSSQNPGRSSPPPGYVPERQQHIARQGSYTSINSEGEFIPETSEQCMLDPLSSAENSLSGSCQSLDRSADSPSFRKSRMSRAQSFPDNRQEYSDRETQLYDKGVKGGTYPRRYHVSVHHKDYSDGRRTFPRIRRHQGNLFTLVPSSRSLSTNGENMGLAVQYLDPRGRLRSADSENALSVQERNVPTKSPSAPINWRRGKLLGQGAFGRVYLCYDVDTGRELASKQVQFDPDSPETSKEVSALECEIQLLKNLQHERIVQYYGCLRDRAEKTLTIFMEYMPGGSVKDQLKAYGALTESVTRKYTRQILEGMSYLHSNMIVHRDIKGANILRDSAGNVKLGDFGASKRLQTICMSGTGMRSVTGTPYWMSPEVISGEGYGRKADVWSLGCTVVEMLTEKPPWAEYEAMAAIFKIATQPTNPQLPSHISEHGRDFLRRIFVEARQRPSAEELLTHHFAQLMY

[8] = molecular target: T4, Interleukin-1 receptor-associated kinase 4 (Homo sapiens) (UniProt Q9NWZ3); assay: Inhibition of IRAK4 Lys2 labeling site in human A-375 cells at 0.05 uM by KiNativ Profiling analysis relative to control; type: cell-based
T4 sequence (whole entry): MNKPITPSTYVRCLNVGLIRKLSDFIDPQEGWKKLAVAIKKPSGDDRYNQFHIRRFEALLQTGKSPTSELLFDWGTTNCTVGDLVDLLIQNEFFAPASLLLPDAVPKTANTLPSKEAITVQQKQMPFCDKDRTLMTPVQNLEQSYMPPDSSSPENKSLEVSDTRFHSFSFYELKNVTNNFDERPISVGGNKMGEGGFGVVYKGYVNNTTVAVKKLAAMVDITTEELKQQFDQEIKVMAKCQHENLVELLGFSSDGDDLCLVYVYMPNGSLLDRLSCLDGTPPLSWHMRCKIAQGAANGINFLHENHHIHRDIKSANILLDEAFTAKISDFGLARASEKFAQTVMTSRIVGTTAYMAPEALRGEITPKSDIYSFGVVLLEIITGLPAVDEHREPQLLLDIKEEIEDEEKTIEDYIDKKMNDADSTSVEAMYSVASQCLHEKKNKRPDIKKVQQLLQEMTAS

Sequence of Cyclin-dependent kinase 9 (Homo sapiens) (P50750 whole entry): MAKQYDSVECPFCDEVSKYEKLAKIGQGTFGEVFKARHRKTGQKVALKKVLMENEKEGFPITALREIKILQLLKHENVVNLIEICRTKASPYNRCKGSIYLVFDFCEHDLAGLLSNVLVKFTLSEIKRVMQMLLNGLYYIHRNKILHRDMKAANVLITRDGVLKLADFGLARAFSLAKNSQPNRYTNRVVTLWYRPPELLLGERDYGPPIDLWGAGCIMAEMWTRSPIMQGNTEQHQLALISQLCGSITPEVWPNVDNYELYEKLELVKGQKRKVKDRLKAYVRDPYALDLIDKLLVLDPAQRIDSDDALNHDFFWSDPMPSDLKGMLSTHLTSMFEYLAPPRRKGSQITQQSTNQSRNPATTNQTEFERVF

SMILES	inhibition at 0.5 µM [1]	inhibition [2]	inhibition [3]	inhibition [4]	inhibition [5]	inhibition [6]	inhibition [7]	inhibition [8]
CNc1cc(Oc2cc(C(=O)Nc3cc(-n4cnc(C)c4)cc(C(F)(F)F)c3)ccc2C)ncn1	50%							
CNc1cc(Oc2cc(C(=O)Nc3cc(N4CCN(C)CC4)cc(C(F)(F)F)c3)ccc2C)ncn1	50%							
CCN1CCN(Cc2ccc(NC(=O)c3ccc(C)c(Oc4ccnc5[nH]ccc45)c3)cc2C(F)(F)F)CC1		19.2%	13%	29.2%	0.7%	-0.4%	-4.8%	6.9%
CCN1CCN(Cc2ccc(NC(=O)c3ccc(C)c(/C=C/c4cnc5[nH]ccc5c4OC)c3)cc2C(F)(F)F)CC1		1.2%	5.7%	19.8%	-7.4%	-5.5%	11.8%	9.7%

Source: ChEMBL document CHEMBL5696442, “Discovery of type II inhibitors of TGFβ-activated kinase 1 (TAK1) and mitogen-activated protein kinase kinase kinase kinase 2 (MAP4K2)” (J Med Chem, 2015)
